Assay results published in ChEMBL document CHEMBL5321288, “Proteolytically Stable Diaza-Peptide Foldamers Mimic Helical Hot Spots of Protein-Protein Interactions and Act as Natural Chaperones” (J Med Chem, 2023).
Calls of active or inactive are those of the source. The rule behind the calls is not given here. Starred links: 1 amine or outer side, 2 acyl side, 3 side chain; linkers in the order of their positions; H or OH if unused. Non-standard residues stand in square brackets, D forms with d. Residues, ends and D or L forms follow the SMILES beside them. *: point of attachment. X3 = C[C@H](O)CN(N[*:1])C(=O)NN(CCCCN)C(=O)[*:2]; X2 = CC(C)CN(NC(=O)N(C)N[*:1])C(=O)[*:2]; X1 = C[C@H](O)CN(N)C(=O)NN(CCCCN)C(=O)*

Columns and labels:
[1] = biological target: Amyloid-beta precursor protein (Homo sapiens) (UniProt P05067); experiment: Inhibition of Amyloid beta (1 to 42) (unknown origin) aggregation assessed as reduction in experimental fluorescence platea at 10 to 1 ratio of compound to amyloid beta (1 to 42) incubated for 48 hrs fluorescence-detected ThT-binding assay; parameters: scale not given: the % may be the effect or the level left
Sequence of Amyloid-beta precursor protein (Homo sapiens) (P05067 whole entry): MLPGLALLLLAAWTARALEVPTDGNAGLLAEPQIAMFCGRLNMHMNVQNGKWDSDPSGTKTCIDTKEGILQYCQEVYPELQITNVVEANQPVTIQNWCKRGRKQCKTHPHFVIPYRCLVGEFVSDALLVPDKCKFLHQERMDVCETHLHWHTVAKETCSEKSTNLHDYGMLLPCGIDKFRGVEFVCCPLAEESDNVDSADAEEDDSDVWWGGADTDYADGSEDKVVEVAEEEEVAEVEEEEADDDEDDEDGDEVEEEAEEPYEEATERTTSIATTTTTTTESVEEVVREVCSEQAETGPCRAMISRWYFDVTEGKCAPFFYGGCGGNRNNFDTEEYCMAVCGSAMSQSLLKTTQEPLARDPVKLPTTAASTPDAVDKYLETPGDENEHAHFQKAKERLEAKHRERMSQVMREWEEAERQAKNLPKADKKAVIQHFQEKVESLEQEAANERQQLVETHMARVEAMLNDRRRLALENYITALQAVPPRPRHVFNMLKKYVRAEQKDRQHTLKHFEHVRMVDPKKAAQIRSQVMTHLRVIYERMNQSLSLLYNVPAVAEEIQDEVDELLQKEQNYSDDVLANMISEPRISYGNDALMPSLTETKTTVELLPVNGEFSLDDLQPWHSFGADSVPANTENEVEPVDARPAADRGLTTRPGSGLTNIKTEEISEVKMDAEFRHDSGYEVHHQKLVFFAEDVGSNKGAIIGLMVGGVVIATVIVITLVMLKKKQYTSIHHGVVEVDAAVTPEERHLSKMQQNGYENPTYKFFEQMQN

[2] = biological target: Amyloid-beta precursor protein (Homo sapiens) (UniProt P05067); experiment: Inhibition of Amyloid beta (1 to 42) (unknown origin) aggregation assessed as extension of time of the half aggregation at 10 to 1 ratio of compound to amyloid beta (1 to 42) incubated for 48 hrs fluorescence-detected ThT-binding assay; parameters: scale not given: the % may be the effect or the level left
[3] = biological target: T1, Islet amyloid polypeptide (Homo sapiens) (UniProt P10997); experiment: Inhibition of hIAPP aggregation assessed as ThT fluorescence intensity at 10 to 1 ratio of compound to hIAPP by ThT fluorescence spectroscopy
T1 sequence (whole entry): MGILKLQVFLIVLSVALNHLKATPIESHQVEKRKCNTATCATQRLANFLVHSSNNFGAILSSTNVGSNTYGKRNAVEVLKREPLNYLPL

[4] = biological target: Amyloid-beta precursor protein (Homo sapiens) (UniProt P05067); experiment: Inhibition of Amyloid beta (1 to 42) (unknown origin) fibril formation assessed as decrease in factor of rate constants of secondary nucleation(k2)/elongation(K+) at 10 to 1 ratio of compound to amyloid beta (1 to 42) incubated for 48 hrs ThT assay
[5] = biological target: Amyloid-beta precursor protein (Homo sapiens) (UniProt P05067); experiment: Inhibition of Amyloid beta (1 to 42) (unknown origin) fibril formation assessed as decrease in parallel beta sheet content at 125 uM measured upto 5 hrs by CD analysis
In short: (§1)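 CD at 25 °C, 195–250 nm, 0.1 cm cell, 50 nm/min, 0.1 nm resolution, five scans averaged. Aβ1-42 or Aβ1-28 at 25 μM with inhibitor at 125 μM, spectra taken at time points up to 5 h. Buffer or inhibitor spectrum subtracted, then smoothing. Secondary structure from 200–250 nm by BeStSel deconvolution.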

[6] = Apparent permeability of the compound in apical to basolateral side in rat blood-brain barrier model at 5 uM; type: ADME, tissue-based; settings: not told
In short: (§2)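 Rat in vitro BBB model; peptide applied at 5 or 10 μM, co-incubated with Lucifer yellow as integrity standard, solutions in low-binding tubes. Transport measured apical-to-basal and basal-to-apical, in triplicate. Apical and basal samples quantified by LC-MS/MS to give apparent permeability (Papp).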

[7] = biological target: Amyloid-beta precursor protein (Homo sapiens) (UniProt P05067); experiment: Inhibition of Amyloid beta (1 to 42) (unknown origin) fibril formation assessed as decrease in factor of rate constants of secondary nucleation(k2)/elongation(K+) at 1 to 1 ratio of compound to amyloid beta (1 to 42) incubated for 48 hrs ThT assay
[8] = Apparent permeability of the compound in apical to basolateral side in rat blood-brain barrier model at 10 uM; type: ADME, tissue-based; settings: not told; in short: as §2
[9] = Cytotoxicity against rat brain endothelial cells assessed as viability at 1 to 100 ug/ml measured after 1 hr by MTT assay; type: toxicity, cell-based; settings: endothelial cell, dose 1-100 µg/ml
[10] = Plasma stability in human plasma assessed as degraded peptide at 1 uM measured after 2 hrs by UPLC-MS/MS analysis; type: ADME, cell-free
In short: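 Compound at 1 μM in human plasma at 37 °C, duplicate. Sampled at 0, 15, 30, 45, 60 and 120 min. Analysed by reversed-phase UPLC, C18 at 40 °C, 4 min gradient of 0.1% formic acid in water/acetonitrile.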

[11] = species on record: Homo sapiens; experiment: Inhibition of Amyloid beta (1 to 28) (unknown origin) fibril formation assessed as ratio of alpha-helical to beta strand at 125 uM measured upto 5 hrs by CD spectra analysis (reference value: 0.39); in short: as §1

Molecule	Activity [1] [%]	Activity [2] [%]	inhibition [3]	further results
CC(=O)NN(C[C@H](C)O)C(=O)NN(CCCCN)C(=O)N[C@@H](CO)C(=O)NN(Cc1ccc(O)cc1)C(=O)NN(CCc1c[nH]c2ccccc12)C(=O)N[C@@H](CCCCN)C(=O)NN(C)C(=O)NN(CC(C)C)C(=O)NCC(N)=O	41	42	–	–
CC(=O)NN(C[C@H](C)O)C(=O)NN(CCCCN)C(=O)N[C@@H](CO)C(=O)NN(Cc1ccc(O)cc1)C(=O)NN(CCc1c[nH]c2ccccc12)C(=O)N[C@@H](CCCCN)C(=O)N[C@@H](C)C(=O)N[C@@H](CC(C)C)C(=O)NCC(N)=O	62	72	–	–
CC(=O)N[C@H](C(=O)N[C@@H](CCCCN)C(=O)N[C@@H](CO)C(=O)NN(Cc1ccc(O)cc1)C(=O)NN(CCc1c[nH]c2ccccc12)C(=O)N[C@@H](CCCCN)C(=O)NN(C)C(=O)NN(CC(C)C)C(=O)NCC(N)=O)[C@@H](C)O	55	34	–	–
CC(=O)N[C@H](C(=O)N[C@@H](CCCCN)C(=O)N[C@@H](CO)C(=O)NN(Cc1ccc(O)cc1)C(=O)NN(CCc1c[nH]c2ccccc12)C(=O)N[C@@H](CCCCN)C(=O)N[C@@H](C)C(=O)N[C@@H](CC(C)C)C(=O)NCC(N)=O)[C@@H](C)O	56	102	–	–
CC(=O)N[C@H](C(=O)N[C@@H](CCCCN)C(=O)N[C@@H](CO)C(=O)N[C@@H](Cc1ccc(O)cc1)C(=O)N[C@@H](Cc1c[nH]c2ccccc12)C(=O)N[C@@H](CCCCN)C(=O)NN(C)C(=O)NN(CC(C)C)C(=O)NCC(N)=O)[C@@H](C)O (Ac-TKSYWK[X2]G-NH2)	30	59	–	–
CC(=O)NN(C[C@H](C)O)C(=O)NN(CCCCN)C(=O)N[C@@H](CO)C(=O)N[C@@H](Cc1ccc(O)cc1)C(=O)N[C@@H](Cc1c[nH]c2ccccc12)C(=O)N[C@@H](CCCCN)C(=O)N[C@@H](C)C(=O)N[C@@H](CC(C)C)C(=O)NCC(N)=O (Ac-[X3]SYWKALG-NH2)	36	107	–	–
CC(=O)NN(C[C@H](C)O)C(=O)NN(CCCCN)C(=O)N[C@@H](CO)C(=O)N[C@@H](Cc1ccc(O)cc1)C(=O)N[C@@H](Cc1c[nH]c2ccccc12)C(=O)N[C@@H](CCCCN)C(=O)NN(C)C(=O)NN(CC(C)C)C(=O)NCC(N)=O (Ac-[X3]SYWK[X2]G-NH2)	41	30	inactive	–
CC(C)CN(NC(=O)N(C)NC(=O)[C@H](CCCCN)NC(=O)[C@H](Cc1c[nH]c2ccccc12)NC(=O)[C@H](Cc1ccc(O)cc1)NC(=O)[C@H](CO)NC(=O)[C@H](CCCCN)NC(=O)[C@@H](N)[C@@H](C)O)C(=O)NCC(N)=O (H-TKSYWK[X2]G-NH2)	60	36	–	–
CC(C)C[C@H](NC(=O)[C@H](C)NC(=O)[C@H](CCCCN)NC(=O)[C@H](Cc1c[nH]c2ccccc12)NC(=O)[C@H](Cc1ccc(O)cc1)NC(=O)[C@H](CO)NC(=O)N(CCCCN)NC(=O)N(N)C[C@H](C)O)C(=O)NCC(N)=O (X1-SYWKALG-NH2)	54	193	inactive	–
CC(C)CN(NC(=O)N(C)NC(=O)[C@H](CCCCN)NC(=O)[C@H](Cc1c[nH]c2ccccc12)NC(=O)[C@H](Cc1ccc(O)cc1)NC(=O)[C@H](CO)NC(=O)N(CCCCN)NC(=O)N(N)C[C@H](C)O)C(=O)NCC(N)=O (X1-SYWK[X2]G-NH2)	57	254	inactive	Ratio [4]: 1e+09; inhibition [5]: Active; Papp A→B at 5 µM [6]: 0.839 ×10⁻⁶ cm/s; Ratio [7]: 10; Papp A→B at 10 µM [8]: 0.677 ×10⁻⁶ cm/s; Activity [9]: Non-Toxic; metabolised at 2 h, 1 µM [10]: 6%; Ratio [11]: 2.16
H-TKSYWKALG-NH2	59	209	inactive	Ratio [4]: 100; inhibition [5]: Active; inhibition [7]: inactive; metabolised at 2 h, 1 µM [10]: 99%; Ratio [11]: 0.66
